Laboratory results from the M2OR odorant receptor database.

Assays:
Settings in all cases: stereoisomer not certain
OR10G2 (Homo sapiens) = target: T1, OR10G2 (Homo sapiens) (UniProt Q8NGC3)
T1 sequence (whole entry): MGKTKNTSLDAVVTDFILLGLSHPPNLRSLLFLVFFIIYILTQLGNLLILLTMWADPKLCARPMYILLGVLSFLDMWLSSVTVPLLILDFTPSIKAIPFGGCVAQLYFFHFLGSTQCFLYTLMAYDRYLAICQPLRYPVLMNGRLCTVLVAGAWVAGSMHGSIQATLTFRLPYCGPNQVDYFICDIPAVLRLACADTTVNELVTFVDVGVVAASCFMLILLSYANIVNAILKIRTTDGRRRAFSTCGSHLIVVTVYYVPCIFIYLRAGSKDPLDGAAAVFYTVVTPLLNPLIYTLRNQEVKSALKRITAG
Method in brief: (§1)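 Whether a receptor–molecule pair is responsive (active) rests on the original authors' judgment that its measured signal was statistically different from baseline. Pairs without that judgment are non-responsive (inactive). Sources used varied assay methods, commonly transient luciferase assays in mammalian cell lines.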

OR10G3 (Homo sapiens) = target: T2, OR10G3 (Homo sapiens) (UniProt Q8NGC4)
T2 sequence (whole entry): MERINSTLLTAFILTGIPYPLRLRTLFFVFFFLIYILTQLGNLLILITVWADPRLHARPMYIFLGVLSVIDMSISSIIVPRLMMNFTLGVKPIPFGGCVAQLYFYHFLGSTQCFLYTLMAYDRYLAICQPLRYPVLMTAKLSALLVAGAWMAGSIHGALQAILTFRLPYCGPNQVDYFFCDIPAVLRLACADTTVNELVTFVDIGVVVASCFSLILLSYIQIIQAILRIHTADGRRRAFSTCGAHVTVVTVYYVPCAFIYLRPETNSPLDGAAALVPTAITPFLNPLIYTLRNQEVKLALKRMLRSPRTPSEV
Method in brief: as §1

OR10G4 (Homo sapiens) = target: T3, OR10G4 (Homo sapiens) (UniProt Q8NGN3)
T3 sequence (whole entry): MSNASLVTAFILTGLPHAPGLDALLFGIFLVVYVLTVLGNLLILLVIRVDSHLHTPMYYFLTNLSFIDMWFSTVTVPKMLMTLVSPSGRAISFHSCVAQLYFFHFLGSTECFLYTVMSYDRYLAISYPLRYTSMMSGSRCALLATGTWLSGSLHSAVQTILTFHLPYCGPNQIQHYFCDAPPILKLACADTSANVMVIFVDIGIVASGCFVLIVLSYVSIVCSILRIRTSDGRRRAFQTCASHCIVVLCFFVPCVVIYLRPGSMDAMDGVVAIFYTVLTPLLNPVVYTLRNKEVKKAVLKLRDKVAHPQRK
Method in brief: as §1

OR10G6 (Homo sapiens) = target: T4, OR10G6 (Homo sapiens) (UniProt Q8NH81)
T4 sequence (whole entry): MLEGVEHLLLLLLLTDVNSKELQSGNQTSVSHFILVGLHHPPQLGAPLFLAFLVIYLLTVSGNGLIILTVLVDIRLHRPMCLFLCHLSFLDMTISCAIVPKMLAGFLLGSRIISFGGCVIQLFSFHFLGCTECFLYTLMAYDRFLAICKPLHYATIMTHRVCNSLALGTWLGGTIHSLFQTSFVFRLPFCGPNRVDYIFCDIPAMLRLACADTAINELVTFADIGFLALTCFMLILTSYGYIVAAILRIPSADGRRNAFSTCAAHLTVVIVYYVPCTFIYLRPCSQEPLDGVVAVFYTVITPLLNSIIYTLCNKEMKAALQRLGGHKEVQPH
Method in brief: as §1

OR10G7 (Homo sapiens) = target: T5, OR10G7 (Homo sapiens) (UniProt Q8NGN6)
T5 sequence (whole entry): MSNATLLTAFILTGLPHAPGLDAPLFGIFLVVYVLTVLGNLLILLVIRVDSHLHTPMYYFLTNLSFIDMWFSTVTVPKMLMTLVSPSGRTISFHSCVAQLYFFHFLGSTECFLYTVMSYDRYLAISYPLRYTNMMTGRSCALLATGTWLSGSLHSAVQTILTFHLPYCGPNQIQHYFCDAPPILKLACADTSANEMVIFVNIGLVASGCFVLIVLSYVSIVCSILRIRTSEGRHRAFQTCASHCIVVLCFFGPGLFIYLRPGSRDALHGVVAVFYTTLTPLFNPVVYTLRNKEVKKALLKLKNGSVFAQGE
Method in brief: as §1

OR10G8 (Homo sapiens) = target: T6, OR10G8 (Homo sapiens) (UniProt Q8NGN5)
T6 sequence (whole entry): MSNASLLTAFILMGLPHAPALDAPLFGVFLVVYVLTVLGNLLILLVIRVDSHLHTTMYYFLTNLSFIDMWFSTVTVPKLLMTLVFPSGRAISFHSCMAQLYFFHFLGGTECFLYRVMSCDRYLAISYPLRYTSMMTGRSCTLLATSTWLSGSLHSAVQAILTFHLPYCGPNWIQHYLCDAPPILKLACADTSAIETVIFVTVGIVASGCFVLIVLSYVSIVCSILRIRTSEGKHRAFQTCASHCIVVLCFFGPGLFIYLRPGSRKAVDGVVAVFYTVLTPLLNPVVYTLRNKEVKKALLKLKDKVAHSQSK
Method in brief: as §1

OR10G9 (Homo sapiens) = target: T7, OR10G9 (Homo sapiens) (UniProt Q8NGN4)
T7 sequence (whole entry): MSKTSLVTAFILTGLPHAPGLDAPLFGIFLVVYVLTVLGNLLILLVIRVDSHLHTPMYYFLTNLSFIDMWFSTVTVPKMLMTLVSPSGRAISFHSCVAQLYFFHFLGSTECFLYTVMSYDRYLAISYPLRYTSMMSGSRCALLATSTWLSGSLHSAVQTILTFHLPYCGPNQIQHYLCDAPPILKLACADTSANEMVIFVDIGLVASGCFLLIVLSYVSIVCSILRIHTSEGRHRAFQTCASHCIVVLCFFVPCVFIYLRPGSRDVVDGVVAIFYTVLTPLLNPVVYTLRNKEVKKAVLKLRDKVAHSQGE
Method in brief: as §1

OR10H1 (Homo sapiens) = target: T8, OR10H1 (Homo sapiens) (UniProt Q9Y4A9)
T8 sequence (whole entry): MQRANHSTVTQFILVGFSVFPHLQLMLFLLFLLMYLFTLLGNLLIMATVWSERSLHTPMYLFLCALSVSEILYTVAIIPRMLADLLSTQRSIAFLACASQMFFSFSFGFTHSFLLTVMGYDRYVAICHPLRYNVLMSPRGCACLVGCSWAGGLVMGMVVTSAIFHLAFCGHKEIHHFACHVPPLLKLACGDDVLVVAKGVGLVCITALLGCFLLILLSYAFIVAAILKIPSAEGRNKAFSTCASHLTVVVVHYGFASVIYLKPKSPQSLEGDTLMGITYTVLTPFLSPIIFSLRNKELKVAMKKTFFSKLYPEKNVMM
Method in brief: as §1

OR10H2 (Homo sapiens) = target: T9, OR10H2 (Homo sapiens) (UniProt O60403)
T9 sequence (whole entry): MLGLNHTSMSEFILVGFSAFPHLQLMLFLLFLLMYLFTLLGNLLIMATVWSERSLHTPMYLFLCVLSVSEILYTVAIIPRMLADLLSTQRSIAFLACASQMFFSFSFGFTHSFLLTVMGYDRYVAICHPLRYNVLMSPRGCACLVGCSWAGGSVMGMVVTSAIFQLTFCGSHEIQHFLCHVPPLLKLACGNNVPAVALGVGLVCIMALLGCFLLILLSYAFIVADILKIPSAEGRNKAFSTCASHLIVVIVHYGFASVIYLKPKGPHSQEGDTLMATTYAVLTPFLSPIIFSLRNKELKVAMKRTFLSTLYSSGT
Method in brief: as §1

Measured: odorant receptor agonist call;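 further: active if original authors judged signal statistically different from baseline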

CCCCC(S)C(C)CO (centres undefined)
inactive: all assays above
